Assay results as given in ChEMBL document CHEMBL4364345, “Synthesis and evaluation of 1,3,4-oxadiazole derivatives for development as broad-spectrum antibiotics” (Bioorg Med Chem, 2019).
Converted amounts (≈) assume the structure as drawn. The source made the active and inactive calls.

Key:
Bacteroides fragilis [1] = test: Antimicrobial activity against Bacteroides fragilis ATCC 25285 by broth microdilution method; type: functional
How it was run: (§1)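 MICs were set by broth microdilution following EUCAST guidelines, from three independent experiments reported as values or ranges. MICs were measured only where disk-diffusion inhibition diameters were 9 mm or more.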

Klebsiella pneumoniae = test: Antimicrobial activity against Klebsiella pneumoniae clinical isolate at 50 ug/disk incubated for 20 +/- 4 hrs by agar disk diffusion method; type: functional; details: read-out: DIZ
How it was run: (§2)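 Agar disk diffusion on Mueller-Hinton agar swab-seeded from a 0.5 McFarland inoculum (about 10^8 CFU/ml). Cellulose discs got 50 μg compound (10 μl of 5 g/L in DMSO); a 10 μL DMSO disc was the control. Incubated aerobically at 35 ± 2 °C for 20 ± 4 h, then growth-inhibition diameters measured.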

Escherichia coli [2] = test: Antimicrobial activity against TolC deficient Escherichia coli BW25113 by broth microdilution method; type: functional
How it was run: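 MIC by broth microdilution per EUCAST guidelines, in E. coli BW25113 and its previously described deletion derivative.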

Huh-7 = test: Cytotoxicity against human HuH7 cells assessed as decrease in cell viability in MTT assay; type: cell-based
How it was run: (§3)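 Cell viability was measured by MTT on a robotic screening platform. Residual viability was expressed as a percentage of the mean viable cells in DMSO-treated controls. Under 25-30% viability was considered cytotoxic, and IC50 values were derived.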

Morganella morganii [3] = test: Antimicrobial activity against Morganella morganii EB6 clinical isolate at 50 ug/disk incubated for 20 +/- 4 hrs by agar disk diffusion method; type: functional; details: read-out: DIZ; how it was run: as §2
Escherichia coli [4] = test: Antimicrobial activity against Escherichia coli BW25113 at 10 mM/disk incubated for 20 +/- 4 hrs by agar disk diffusion method; type: functional; details: read-out: DIZ
MCF7 = test: Cytotoxicity against human MCF7 cells assessed as decrease in cell viability in MTT assay; type: cell-based; how it was run: as §3
Morganella morganii [5] = test: Antimicrobial activity against Morganella morganii EB8clinical isolate at 50 ug/disk incubated for 20 +/- 4 hrs by agar disk diffusion method; type: functional; details: EB8, read-out: DIZ; how it was run: as §2
[6] = test system: Mycolicibacterium fortuitum; test: Antimicrobial activity against Mycobacterium fortuitum clinical isolate by broth microdilution method; type: functional; how it was run: as §1
[7] = test system: Staphylococcus epidermidis; test: Antimicrobial activity against Staphylococcus epidermidis clinical isolate by broth microdilution method; type: functional; how it was run: as §1
Listeria monocytogenes [8] = test: Antimicrobial activity against Listeria monocytogenes clinical isolate by broth microdilution method; type: functional; how it was run: as §1
Enterococcus faecalis [9] = test: Antimicrobial activity against Enterococcus faecalis ATCC 29212 at 50 ug/disk incubated for 20 +/- 4 hrs by agar disk diffusion method; type: functional; details: read-out: DIZ; how it was run: as §2
Proteus mirabilis = test: Antimicrobial activity against Proteus mirabilis clinical isolate at 50 ug/disk incubated for 20 +/- 4 hrs by agar disk diffusion method; type: functional; details: read-out: DIZ; how it was run: as §2
Enterococcus faecium [10] = test: Antimicrobial activity against Enterococcus faecium AUS0004 by broth microdilution method; type: functional; how it was run: as §1
[11] = test system: Staphylococcus epidermidis; test: Antimicrobial activity against Staphylococcus epidermidis clinical isolate at 50 ug/disk incubated for 20 +/- 4 hrs by agar disk diffusion method; type: functional; details: read-out: DIZ; how it was run: as §2
Escherichia coli [12] = test: Antimicrobial activity against arfA-arfB TolC deficient Escherichia coli BW25113 by agar disk diffusion method; type: functional
Enterococcus faecium [13] = test: Antimicrobial activity against Enterococcus faecium HM1070 at 50 ug/disk incubated for 20 +/- 4 hrs by agar disk diffusion method; type: functional; details: read-out: DIZ; how it was run: as §2
Enterococcus faecium [14] = test: Antimicrobial activity against Enterococcus faecium AUS0004 at 50 ug/disk incubated for 20 +/- 4 hrs by agar disk diffusion method; type: functional; details: read-out: DIZ; how it was run: as §2
Bacteroides fragilis [15] = test: Antimicrobial activity against Bacteroides fragilis ATCC 25285 at 50 ug/disk incubated for 20 +/- 4 hrs by agar disk diffusion method; type: functional; details: read-out: DIZ
How it was run: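 Anaerobic disk diffusion: MH agar + 5% horse blood seeded from a 0.5 McFarland swab, with discs of 50 μg compound (10 μl of 5 g/L DMSO solution) and a DMSO control disc. Kept at 35 ± 2 °C under anaerobic conditions for 20 ± 4 h; inhibition diameters recorded.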

HCT-116 = test: Cytotoxicity against human HCT116 cells assessed as decrease in cell viability in MTT assay; type: cell-based; how it was run: as §3
Listeria monocytogenes [16] = test: Antimicrobial activity against Listeria monocytogenes clinical isolate at 50 ug/disk incubated for 20 +/- 4 hrs by agar disk diffusion method; type: functional; details: read-out: DIZ
How it was run: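 Disk diffusion on MH agar with 5% horse blood, seeded by swab from a 0.5 McFarland suspension. Discs held 50 μg compound from a 5 g/L DMSO solution, with a DMSO-only control disc. Aerobic incubation at 35 ± 2 °C for 20 ± 4 h; inhibition zone diameter read.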

Staphylococcus aureus = test: Antimicrobial activity against Staphylococcus aureus clinical isolate at 50 ug/disk incubated for 20 +/- 4 hrs by agar disk diffusion method; type: functional; details: read-out: DIZ; how it was run: as §2
Enterobacter cloacae = test: Antimicrobial activity against Enterobacter cloacae clinical isolate at 50 ug/disk incubated for 20 +/- 4 hrs by agar disk diffusion method; type: functional; details: read-out: DIZ; how it was run: as §2
Escherichia coli [17] = test: Antimicrobial activity against Escherichia coli ATCC 25922 at 50 ug/disk incubated for 20 +/- 4 hrs by agar disk diffusion method; type: functional; details: read-out: DIZ; how it was run: as §2
Enterococcus faecalis [18] = test: Synergistic antimicrobial activity against Enterococcus faecalis ATCC 29212 assessed as DIZ at 50 ug/disk incubated for 20 +/- 4 hrs in presence of rifampicin by agar disk diffusion method (reference value: 20 millimeter); type: functional; details: read-out: DIZ
Enterococcus faecium [19] = test: Synergistic antimicrobial activity against Enterococcus faecium AUS0004 assessed as DIZ at 50 ug/disk incubated for 20 +/- 4 hrs in presence of rifampicin by agar disk diffusion method (reference value: 10 millimeter); type: functional; details: read-out: DIZ
Enterococcus faecium [20] = test: Synergistic antimicrobial activity against Enterococcus faecium AUS0004 assessed as DIZ at 50 ug/disk incubated for 20 +/- 4 hrs in presence of gentamicin by agar disk diffusion method (reference value: 17 millimeter); type: functional; details: read-out: DIZ
Listeria monocytogenes [21] = test: Synergistic antimicrobial activity against Listeria monocytogenes clinical isolate assessed as DIZ at 50 ug/disk incubated for 20 +/- 4 hrs in presence of moxalactam by agar disk diffusion method (reference value: 13 millimeter); type: functional; details: read-out: DIZ
Enterococcus faecium [22] = test: Synergistic antimicrobial activity against Enterococcus faecium AUS0004 assessed as DIZ at 50 ug/disk incubated for 20 +/- 4 hrs in presence of streptomycin by agar disk diffusion method (reference value: 22 millimeter); type: functional; details: read-out: DIZ
Enterococcus faecalis [23] = test: Synergistic antimicrobial activity against Enterococcus faecalis ATCC 29212 assessed as DIZ at 50 ug/disk incubated for 20 +/- 4 hrs in presence of streptomycin by agar disk diffusion method (reference value: 18 millimeter); type: functional; details: read-out: DIZ
Enterococcus faecium [24] = test: Synergistic antimicrobial activity against Enterococcus faecium AUS0004 assessed as DIZ at 50 ug/disk incubated for 20 +/- 4 hrs in presence of imipenem by agar disk diffusion method (reference value: 6 millimeter); type: functional; details: read-out: DIZ
Enterococcus faecium [25] = test: Synergistic antimicrobial activity against Enterococcus faecium AUS0004 assessed as DIZ at 50 ug/disk incubated for 20 +/- 4 hrs in presence of ampicillin by agar disk diffusion method (reference value: 6 millimeter); type: functional; details: read-out: DIZ
Enterococcus faecium [26] = test: Synergistic antimicrobial activity against Enterococcus faecium AUS0004 assessed as DIZ at 50 ug/disk incubated for 20 +/- 4 hrs in presence of erythromycin by agar disk diffusion method (reference value: 6 millimeter); type: functional; details: read-out: DIZ
Listeria monocytogenes [27] = test: Synergistic antimicrobial activity against Listeria monocytogenes clinical isolate assessed as DIZ at 50 ug/disk incubated for 20 +/- 4 hrs in presence of fosfomycin by agar disk diffusion method (reference value: 6 millimeter); type: functional; details: read-out: DIZ

O=C(Nc1nnc(-c2ccc(F)cc2)o1)c1ccc(Cl)cc1
MIC (Bacteroides fragilis [1]): 2 to 4 µg/mL (≈ 6.3 to 12.6 µM) | zone of inhibition at 50 µg/disc (Klebsiella pneumoniae): 6 mm | MIC (Escherichia coli [2]): 2 µM (≈ 0.635 µg/mL) | IC50 (Huh-7): 20 µM | zone of inhibition at 50 µg/disc (Morganella morganii [3]): 6 mm | zone of inhibition at 10000 µM (Escherichia coli [4]): 6 mm | IC50 (MCF7): 22 µM | zone of inhibition at 50 µg/disc (Morganella morganii [5]): 6 mm | MIC [6]: 32 µg/mL (≈ 101 µM) | MIC [7]: 0.5 to 4 µg/mL (≈ 1.57 to 12.6 µM) | MIC (Listeria monocytogenes [8]): 4 µg/mL (≈ 12.6 µM) | zone of inhibition at 50 µg/disc (Enterococcus faecalis [9]): 6 mm | zone of inhibition at 50 µg/disc (Proteus mirabilis): 6 mm | MIC (Enterococcus faecium [10]): 16 µg/mL (≈ 50.4 µM) | zone of inhibition at 50 µg/disc [11]: 15 mm | diameter of the inhibition zone (DIZ) (Escherichia coli [12]): 12.3 mm | zone of inhibition at 50 µg/disc (Enterococcus faecium [13]): 8 mm | zone of inhibition at 50 µg/disc (Enterococcus faecium [14]): 6 mm | zone of inhibition at 50 µg/disc (Bacteroides fragilis [15]): 6 mm | IC50 (HCT-116): 17 µM | zone of inhibition at 50 µg/disc (Listeria monocytogenes [16]): 13 mm | zone of inhibition at 50 µg/disc (Staphylococcus aureus): 17 mm | zone of inhibition at 50 µg/disc (Enterobacter cloacae): 6 mm | zone of inhibition at 50 µg/disc (Escherichia coli [17]): 6 mm

O=C(Nc1ncc(-c2ccc(F)cc2)o1)c1ccc(Cl)cc1
MIC (Bacteroides fragilis [1]): inactive | zone of inhibition at 50 µg/disc (Klebsiella pneumoniae): 6 mm | zone of inhibition at 50 µg/disc (Enterococcus faecalis [18]): 20 mm | IC50 (Huh-7): 3 µM | zone of inhibition at 50 µg/disc (Enterococcus faecium [19]): 15 mm | zone of inhibition at 50 µg/disc (Morganella morganii [3]): 6 mm | zone of inhibition at 50 µg/disc (Enterococcus faecium [20]): 18 mm | zone of inhibition at 10000 µM (Escherichia coli [4]): 6 mm | IC50 (MCF7): 4 µM | zone of inhibition at 50 µg/disc (Morganella morganii [5]): 6 mm | MIC [6]: 32 to 64 µg/mL (≈ 101 to 202 µM) | zone of inhibition at 50 µg/disc (Listeria monocytogenes [21]): 17 mm | MIC [7]: 0.25 µg/mL (≈ 0.789 µM) | zone of inhibition at 50 µg/disc (Enterococcus faecium [22]): 21 mm | MIC (Listeria monocytogenes [8]): 32 to 64 µg/mL (≈ 101 to 202 µM) | zone of inhibition at 50 µg/disc (Enterococcus faecalis [9]): 11 mm | zone of inhibition at 50 µg/disc (Enterococcus faecalis [23]): 19 mm | zone of inhibition at 50 µg/disc (Enterococcus faecium [24]): 13 mm | zone of inhibition at 50 µg/disc (Proteus mirabilis): 6 mm | MIC (Enterococcus faecium [10]): 1 to 4 µg/mL (≈ 3.16 to 12.6 µM) | zone of inhibition at 50 µg/disc (Enterococcus faecium [25]): 13 mm | zone of inhibition at 50 µg/disc [11]: 18 mm | diameter of the inhibition zone (DIZ) (Escherichia coli [12]): 14 mm | zone of inhibition at 50 µg/disc (Enterococcus faecium [26]): 12 mm | zone of inhibition at 50 µg/disc (Enterococcus faecium [13]): 13 mm | zone of inhibition at 50 µg/disc (Enterococcus faecium [14]): 12 mm | zone of inhibition at 50 µg/disc (Bacteroides fragilis [15]): 8 mm | IC50 (HCT-116): 2 µM | zone of inhibition at 50 µg/disc (Listeria monocytogenes [27]): 15 mm | zone of inhibition at 50 µg/disc (Listeria monocytogenes [16]): 17 mm | zone of inhibition at 50 µg/disc (Staphylococcus aureus): 20 mm | zone of inhibition at 50 µg/disc (Enterobacter cloacae): 6 mm | zone of inhibition at 50 µg/disc (Escherichia coli [17]): 8 mm
